Reference: ChEMBL document CHEMBL1127388, “Synthesis and structure-activity relationships in a series of antiinflammatory corticosteroid analogues, halomethyl androstane-17 beta-carbothioates and -17 beta-carboselenoates” (1994)

How the values were obtained:
Format in all cases: functional
Homo sapiens = species: Homo sapiens; experiment: Tested for human vasoconstrictor activity relative to fluocinolone acetonide (100)
Mus musculus [1] = experiment: Systemic corticosteroid activity after topical application relative to fluocinolone acetonide in mice.
Method in brief: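 Mice (25–30 g), nine groups of 10, given topical steroid in acetone daily for seven consecutive days; reference fluocinolone acetonide daily doses 0.47, 1.9, 7.5 and 30 µg; vehicle controls. Day after last dose, Et₂O vapor stress 1 min, re-anaesthetised with Et₂O; blood of two mice pooled; plasma corticosterone read fluorimetrically; potency from log daily dose vs corticosterone.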

Mus musculus [2] = experiment: Topical anti-inflammatory activity relative to fluocinolone acetonide in mice.
Method in brief: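 Croton oil ear test in mice (22–28 g), nine groups of 10; steroid dissolved in croton oil (2 vol)/EtOH (20)/Et₂O (78), 0.02 mL to inner aspect of both ears; reference doses 0.015, 0.06, 0.25, 1 µg; untreated-oil controls; ears weighed after 6 h; potency from log dose vs ear weight.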

Rattus norvegicus [3] = experiment: Topical anti-inflammatory activity relative to fluocinolone acetonide in rats.
Method in brief: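 Modified Tonelli croton oil ear test: rats (54–70 g), 7 groups of 10; graded steroid doses in croton oil (5 vol)/EtOH (20)/Et₂O (75), 0.04 mL to inner aspect of both ears (reference 0.06, 0.25, 1 µg); control gets unmedicated oil. After 6 h, CO₂ kill, ears weighed separately; relative potency by ANOVA on log dose and ear weight.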

Rattus norvegicus [4] = experiment: Systemic corticosteroid activity after topical application relative to fluocinolone acetonide in rats.
Method in brief: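 Rats (170–200 g), seven groups of six, fur clipped, ca. 2 cm² dorsal area dosed once daily for seven days with steroid in acetone (0.02 mL; reference 0.5, 2, 8 µg). Day after final dose: Et₂O stress 1 min, 20 min later pentobarbitone i.p., cardiac blood; fluorimetric plasma corticosterone or adrenal weights; potency from log daily dose.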

SMILES | Activity (Homo sapiens) | Activity (Mus musculus [1]) | Activity (Mus musculus [2]) | Activity (Rattus norvegicus [3]) | Activity (Rattus norvegicus [4])
CCCC(=O)O[C@]1(C(=O)SCF)[C@H](C)CC2C3C[C@H](F)C4=CC(=O)C=C[C@]4(C)[C@@]3(F)[C@@H](O)C[C@@]21C (stereo partly specified) | 299 | 0.7 | 55 | 55 | –
C=C1CC2C3CCC4=CC(=O)C=C[C@]4(C)[C@@]3(F)[C@@H](O)C[C@]2(C)[C@@]1(OC(=O)CC)C(=O)SCCl (stereo partly specified) | 365 | 2 | 42 | 12 | 0.8
CCC(=O)O[C@]1(C(=O)SCCl)CCC2C3CCC4=CC(=O)C=C[C@]4(C)[C@@]3(F)[C@@H](O)C[C@@]21C (stereo partly specified) | 916 | 100 | 20 | – | –
CC(=O)O[C@]1(C(=O)SCF)[C@H](C)CC2C3C[C@H](F)C4=CC(=O)C=C[C@]4(C)[C@@]3(F)[C@@H](O)C[C@@]21C (stereo partly specified) | 392 | 2.9 | 76 | 88 | 3
CCC(=O)O[C@]1(C(=O)SCF)[C@@H](C)CC2C3CCC4=CC(=O)C=C[C@]4(C)[C@H]3[C@@H](O)C[C@@]21C (stereo partly specified) | 800 | – | 50 | 44 | 5.1
C=C1CC2C3CCC4=CC(=O)C=C[C@]4(C)[C@@]3(F)[C@@H](O)C[C@]2(C)[C@@]1(OC(=O)CC)C(=O)[Se]CCl (stereo partly specified) | 200 | 2 | 40 | 16 | –
CCC(=O)O[C@]1(C(=O)SCBr)[C@@H](C)CC2C3CCC4=CC(=O)C=C[C@]4(C)[C@@]3(F)[C@@H](O)C[C@@]21C (stereo partly specified) | 254 | – | – | – | –
CCC(=O)O[C@]1(C(=O)SCI)[C@@H](C)CC2C3CCC4=CC(=O)C=C[C@]4(C)[C@@]3(F)[C@@H](O)C[C@@]21C (stereo partly specified) | 41 | – | – | – | –
CCC(=O)O[C@]1(C(=O)SCCl)[C@@H](C)CC2C3CCC4=CC(=O)C=C[C@]4(C)[C@@]3(F)[C@@H](O)C[C@@]21C (stereo partly specified) | 1469 | 44 | 41 | 36 | 0.9
C=C1CC2C3CCC4=CC(=O)C=C[C@]4(C)[C@@]3(F)[C@@H](O)C[C@]2(C)[C@@]1(OC(=O)CC)C(=O)[Se]C (stereo partly specified) | 187 | – | 27 | 19 | <0.2
CCC(=O)O[C@]1(C(=O)SCCl)[C@@H](C)CC2C3CCC4=CC(=O)C=C[C@]4(C)[C@H]3[C@@H](O)C[C@@]21C (stereo partly specified) | 295 | – | 27 | 29 | 1.4
C=C1CC2C3CCC4=CC(=O)C=C[C@]4(C)[C@@]3(F)[C@@H](O)C[C@]2(C)[C@@]1(OC(=O)CC)C(=O)SCF (stereo partly specified) | 1497 | 44 | 41 | 20 | 2.5
C=C1CC2C3C[C@H](F)C4=CC(=O)C=C[C@]4(C)[C@@]3(F)[C@@H](O)C[C@]2(C)[C@@]1(OC(=O)CC)C(=O)SCF (stereo partly specified) | 1048 | >100 | 197 | – | –
CCCC(=O)O[C@]1(C(=O)SCCl)[C@@H](C)CC2C3CCC4=CC(=O)C=C[C@]4(C)[C@@]3(F)[C@@H](O)C[C@@]21C (stereo partly specified) | 143 | – | – | – | –
CCC(=O)O[C@]1(C(=O)SCF)[C@@H](C)CC2C3CCC4=CC(=O)C=C[C@]4(C)[C@@]3(F)[C@@H](O)C[C@@]21C (stereo partly specified) | 1262 | 450 | 89 | 39 | 13
CCC(=O)O[C@]1(C(=O)SCF)CCC2C3CCC4=CC(=O)C=C[C@]4(C)[C@@]3(F)[C@@H](O)C[C@@]21C (stereo partly specified) | 1984 | 149 | 63 | 39 | 1.5
CCC(=O)O[C@]1(C(=O)SCF)[C@H](C)CC2C3CCC4=CC(=O)C=C[C@]4(C)[C@@]3(F)[C@@H](O)C[C@@]21C (stereo partly specified) | 653 | – | – | – | –
CCC(=O)O[C@]1(C(=O)SCCl)[C@H](C)CC2C3C[C@H](F)C4=CC(=O)C=C[C@]4(C)[C@@]3(F)[C@@H](O)C[C@@]21C (stereo partly specified) | 124 | 0.04 | 56 | 29 | <0.02
CC(=O)O[C@]1(C(=O)SCCl)[C@@H](C)CC2C3CCC4=CC(=O)C=C[C@]4(C)[C@@]3(F)[C@@H](O)C[C@@]21C (stereo partly specified) | 544 | 14.7 | 59 | 24 | 0.5
C=C1CC2C3C[C@H](F)C4=CC(=O)C=C[C@]4(C)[C@@]3(F)[C@@H](O)C[C@]2(C)[C@@]1(OC(=O)CC)C(=O)SCCl (stereo partly specified) | 170 | >100 | 108 | – | –
CCC(=O)O[C@]1(C(=O)SCF)CCC2C3C[C@H](F)C4=CC(=O)C=C[C@]4(C)[C@H]3[C@@H](O)C[C@@]21C (stereo partly specified) | 697 | >200 | 56 | 97 | –
CC(=O)O[C@]1(C(=O)SCF)[C@@H](C)CC2C3CCC4=CC(=O)C=C[C@]4(C)[C@@]3(F)[C@@H](O)C[C@@]21C (stereo partly specified) | 1388 | – | 67 | 40 | 13.5
CC1(C)O[C@@H]2C[C@H]3[C@@H]4C[C@H](F)C5=CC(=O)C=C[C@]5(C)[C@@]4(F)[C@@H](O)C[C@]3(C)[C@]2(C(=O)CO)O1 [FLUOCINOLONE ACETONIDE] | 100 | 100 | 100 | 100 | 100
CCC(=O)O[C@]1(C(=O)SCF)[C@H](C)C[C@H]2[C@@H]3C[C@H](F)C4=CC(=O)C=C[C@]4(C)[C@@]3(F)[C@@H](O)C[C@@]21C [FLUTICASONE PROPIONATE] | 945 | 1 | 113 | 85 | 1.5
